# According to ChEMBL document CHEMBL1127389, “Synthesis and biological activity of 2-hydroxy and 2-alkoxy analogs of 1 alpha,25-dihydroxy-19-norvitamin D3” (1994):
# Several values for one entry are separate records, joined by “and”; a condition that tells them apart may be missing. Equal entries are not always repeated.
# Assays:
# Rattus norvegicus [1] = organism: Rattus norvegicus; assay: tested in the vitamin D-deficient rat for the ability to support intestinal absorption of calcium with compound concentration 325 (pmol/d/7 days) expressed as Serum/Mucosal ratio; assay type: functional
# Procedure, shortened: (§1)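 Vitamin D-deficient Holtzman weanling rats were kept 1 week on a 0.47% Ca diet, then on a 0.02% Ca diet. They were given intraperitoneal injections daily for 7 days in 0.1 mL of 95:5 propylene glycol/ethanol, with vehicle controls, and killed 24 h after the last dose. Transport was measured by everted sac of the proximal 10 cm of intestine, as the ratio of sac Ca to final medium Ca (S/M). Groups had at least 6 rats; Student's t-test.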
# Rattus norvegicus [2] = organism: Rattus norvegicus; assay: tested in the vitamin D-deficient rat for the ability to support intestinal absorption of calcium with compound concentration 130 (pmol/d/7 days) expressed as Serum/Mucosal ratio; assay type: functional; procedure, shortened: as §1
# Rattus norvegicus [3] = organism: Rattus norvegicus; assay: tested in the vitamin D-deficient rat for the ability to support intestinal absorption of calcium with compound concentration 65 (pmol/d/7 days) expressed as Serum/Mucosal ratio; assay type: functional; procedure, shortened: as §1
# Rattus norvegicus [4] = organism: Rattus norvegicus; assay: Bone calcium-mobilizing activity with concentration 260 (pmol/d/7 days); assay type: functional, organism-based
# Procedure, shortened: (§2)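 Holtzman weanling rats were fed a vitamin D-deficient diet with 0.47% Ca for 1 week, then a 0.02% Ca diet. They received daily intraperitoneal doses in 0.1 mL of 95:5 propylene glycol/ethanol for 7 days; controls got vehicle. Rats were killed 24 h after the last dose. Serum Ca was measured by automatic calcium titrator; on this diet, the rise in serum Ca is taken as bone Ca mobilization. At least 6 rats/group; Student's t-test.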
# Rattus norvegicus [5] = organism: Rattus norvegicus; assay: Tested in the vitamin D-deficient rat for the ability to support intestinal absorption of calcium with compound concentration 260 (pmol/d/7 days) expressed as Serum/Mucosal ratio; assay type: functional; procedure, shortened: as §1
# Rattus norvegicus [6] = organism: Rattus norvegicus; assay: Bone calcium-mobilizing activity with compound concentration 260 (pmol/d/7 days); assay type: functional, organism-based; procedure, shortened: as §2
# Rattus norvegicus [7] = organism: Rattus norvegicus; assay: Bone calcium-mobilizing activity with compound concentration 325 (pmol/d/7 days); assay type: functional, organism-based; design: unit not given here; procedure, shortened: as §2
# Rattus norvegicus [8] = organism: Rattus norvegicus; assay: Bone calcium-mobilizing activity with compound concentration 130 (pmol/d/7 days); assay type: functional, organism-based; procedure, shortened: as §2
# Rattus norvegicus [9] = organism: Rattus norvegicus; assay: Bone calcium-mobilizing activity with compound concentration 65 (pmol/d/7 days); assay type: functional, organism-based; procedure, shortened: as §2
# Rattus norvegicus [10] = organism: Rattus norvegicus; assay: Bone calcium-mobilizing activity with compoundm concentration 130 (pmol/d/7 days); assay type: functional, organism-based; procedure, shortened: as §2
# Rattus norvegicus [11] = organism: Rattus norvegicus; assay: Tested in the vitamin D-deficient rat for the ability to support intestinal absorption of calcium with compound concentration 325 (pmol/d/7 days) expressed as Serum/Mucosal ratio; assay type: functional
# Rattus norvegicus [12] = organism: Rattus norvegicus; assay: Tested in the vitamin D-deficient rat for the ability to support intestinal absorption of calcium with compound concentration 65 (pmol/d/7 days) expressed as Serum/Mucosal ratio; assay type: functional
# Rattus norvegicus [13] = organism: Rattus norvegicus; assay: Tested in the vitamin D-deficient rat for the ability to support intestinal absorption of calcium with compound concentration 130 (pmol/d/7 days) expressed as Serum/Mucosal ratio; assay type: functional
# Rattus norvegicus [14] = organism: Rattus norvegicus; assay: tested in the vitamin D-deficient rat for the ability to support intestinal absorption of calcium with compound concentration 260 (pmol/d/7 days) expressed as Serum/Mucosal ratio; assay type: functional; procedure, shortened: as §1
smiles,measurement,setting,value
C[C@H](CCCC(C)(C)O)[C@H]1CC[C@H]2/C(=C/C=C3C[C@@H](O)C(OCCCO)[C@H](O)C3)CCC[C@]12C (stereo partly specified) [listing 1 of 3 here],Ratio,Rattus norvegicus [1],4.3
same,Ratio,Rattus norvegicus [2],3.5
C[C@H](CCCC(C)(C)O)[C@H]1CC[C@H]2/C(=C\C=C3C[C@@H](O)C(O)[C@H](O)C3)CCC[C@]12C (stereo partly specified) [listing 1 of 3 here],Ratio,Rattus norvegicus [1],10.8
same,Ratio,Rattus norvegicus [3],5.8
C[C@H](CCCC(C)(C)O)[C@H]1CC[C@H]2/C(=C/C=C3C[C@@H](O)C(OCc4ccccc4)[C@H](O)C3)CCC[C@]12C (stereo partly specified),Serum Ca2+,Rattus norvegicus [4],4.6
same,Ratio,Rattus norvegicus [5],11.9
C[C@H](CCCC(C)(C)O)[C@H]1CC[C@H]2/C(=C\C=C3C[C@@H](O)C(O)[C@H](O)C3)CCC[C@]12C (stereo partly specified) [listing 2 of 3 here],Ratio,Rattus norvegicus [1],5
same,Ratio,Rattus norvegicus [2],5.3
C[C@H](CCCC(C)(C)O)[C@H]1CC[C@H]2/C(=C/C=C3C[C@@H](O)C(OCCCO)[C@H](O)C3)CCC[C@]12C (stereo partly specified) [listing 2 of 3 here],Serum Ca2+,Rattus norvegicus [6],4.7
same,Serum Ca2+,Rattus norvegicus [7],5.8
same,Serum Ca2+,Rattus norvegicus [8],4.9
C[C@H](CCCC(C)(C)O)[C@H]1CC[C@H]2/C(=C\C=C3C[C@@H](O)C(O)[C@H](O)C3)CCC[C@]12C (stereo partly specified) [listing 3 of 3 here],Serum Ca2+,Rattus norvegicus [9],4.2
same,Serum Ca2+,Rattus norvegicus [7],4.2 and 4.1
same,Serum Ca2+,Rattus norvegicus [10],4.1
C=C1/C(=C/C=C2/CCCC3(C)C2CCC3[C@H](C)CCCC(C)(C)O)C[C@@H](O)C[C@@H]1O (stereo partly specified),Serum Ca2+,Rattus norvegicus [6],5.9
same,Ratio,Rattus norvegicus [11],10.5 and 7.8
same,Serum Ca2+,Rattus norvegicus [7],6.8 and 7.1
same,Ratio,Rattus norvegicus [12],8.3
same,Ratio,Rattus norvegicus [13],8 and 7.1
same,Ratio,Rattus norvegicus [5],10.5
C[C@H](CCCC(C)(C)O)[C@H]1CC[C@H]2/C(=C/C=C3C[C@@H](O)C(OCCCO)[C@H](O)C3)CCC[C@]12C (stereo partly specified) [listing 3 of 3 here],Ratio,Rattus norvegicus [14],5.7
